Key:
CDK2-cyclin A = CDK2-cyclin A (Homo sapiens, UniProt P20248+P24941); assay: GST pull down, CDK2-cyclin A; format: binding; details: 25 mM HEPES pH 7.5, 150 mM NaCl, 1 mM DTT, 0.01% NP-40; 1 h, 4°C; SDS-PAGE; three experiments; Figure 1B
In short: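 Bacterially expressed proteins: CDK2 (1–298) as a GST fusion, cyclin A (1–432 or 173–432) as a 6XHis fusion. […] Incubated 1 h at 4 °C with mild agitation, washed three times in binding buffer, and bound material analysed by SDS-PAGE; repeated 2–3 times.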

[1] = test system: CDK2-cyclin A (Surface 2, hydrophobic patch); assay: Fluorescence polarization displacement of FITC-p27^27−36 from CDK2-cyclin A; format: binding, human

B1: Skp2^Δ1−88: Skp2 lacking the first 88 residues (protein)
chain 1: RENFPGVSWDSLPDELLLGIFSCLCLPELLKVSGVCKRWYRLASDESLWQTLDLTGKNLHPDVTGRLLSQGVIAFRCPRSFMDQPLAEHFSPFRVQHMDLSNSVIEVSTLHGILSQCSKLQNLSLEGLRLSDPIVNTLAKNSNLVRLNLSGCSGFSEFALQTLLSSCSRLDELNLSWCFDFTEKHVQVAVAHVSETITQLNLSGYRKNLQKSDLSTLVRRCPNLVHLDLSDSVMLKNDCFQEFFQLNYLQHLSLSRCYDIIPETLLELGEIPTLKTLQVFGIVPDGTLQLLKEALPHLQINCSHFTTIARPTIGNKKNQEIWGIKCRLTLQKPSCL
chain 2: MPSIKLQSSDGEIFEVDVEIAKQSVTIKTMLEDLGMDPVPLPNVNAAILKKVIQWCTHHKDDPGSGGTDDIPVWDQEFLKVDQGTLFELILAANYLDIKGLLDVTCKTVANMIKGKTPEEIRKTFNIKNDFTEEEEAQVRKENQWCEEK
modifications: left off: GST, end not stated, kept | His6, end not stated, state not stated
pull down / binding of CDK2-cyclin A^173−432 with or without Cks1 (CDK2-cyclin A): could not bind CDK2-cyclin A in the absence of Cks1

B2: 4A mutant of Skp2^1−424: full-length Skp2 with L32A/L33A/S39A/L41A (Motif 1 mutant) (protein)
chain 1: MHRKHLQEIPDLSSNVATSFTWGWDSSKTSEAASGMGVAAAEKEEPDSENIPQELLSNLGHPESPPRKRLKSKGSDKDFVIVRRPKLNRENFPGVSWDSLPDELLLGIFSCLCLPELLKVSGVCKRWYRLASDESLWQTLDLTGKNLHPDVTGRLLSQGVIAFRCPRSFMDQPLAEHFSPFRVQHMDLSNSVIEVSTLHGILSQCSKLQNLSLEGLRLSDPIVNTLAKNSNLVRLNLSGCSGFSEFALQTLLSSCSRLDELNLSWCFDFTEKHVQVAVAHVSETITQLNLSGYRKNLQKSDLSTLVRRCPNLVHLDLSDSVMLKNDCFQEFFQLNYLQHLSLSRCYDIIPETLLELGEIPTLKTLQVFGIVPDGTLQLLKEALPHLQINCSHFTTIARPTIGNKKNQEIWGIKCRLTLQKPSCL
chain 2: MPSIKLQSSDGEIFEVDVEIAKQSVTIKTMLEDLGMDPVPLPNVNAAILKKVIQWCTHHKDDPGSGGTDDIPVWDQEFLKVDQGTLFELILAANYLDIKGLLDVTCKTVANMIKGKTPEEIRKTFNIKNDFTEEEEAQVRKENQWCEEK
modifications: left off: GST, end not stated, cleaved | His6, end not stated, cleaved
loss of displacement effectiveness versus wild-type ([1]; mutant versus wild-type Skp2^1−424, FITC-p27^27−36, Figure 4F): 3 fold

B3: F79A/I81A/R83A: full length Skp2 (Skp1-Skp2^1−424) with Motif 2 mutation F79A/I81A/R83A (protein)
chain 1: MHRKHLQEIPDLSSNVATSFTWGWDSSKTSELLSGMGVSALEKEEPDSENIPQELLSNLGHPESPPRKRLKSKGSDKDAVAVARPKLNRENFPGVSWDSLPDELLLGIFSCLCLPELLKVSGVCKRWYRLASDESLWQTLDLTGKNLHPDVTGRLLSQGVIAFRCPRSFMDQPLAEHFSPFRVQHMDLSNSVIEVSTLHGILSQCSKLQNLSLEGLRLSDPIVNTLAKNSNLVRLNLSGCSGFSEFALQTLLSSCSRLDELNLSWCFDFTEKHVQVAVAHVSETITQLNLSGYRKNLQKSDLSTLVRRCPNLVHLDLSDSVMLKNDCFQEFFQLNYLQHLSLSRCYDIIPETLLELGEIPTLKTLQVFGIVPDGTLQLLKEALPHLQINCSHFTTIARPTIGNKKNQEIWGIKCRLTLQKPSCL
chain 2: MPSIKLQSSDGEIFEVDVEIAKQSVTIKTMLEDLGMDPVPLPNVNAAILKKVIQWCTHHKDDPGSGGTDDIPVWDQEFLKVDQGTLFELILAANYLDIKGLLDVTCKTVANMIKGKTPEEIRKTFNIKNDFTEEEEAQVRKENQWCEEK
modifications: left off: GST, end not stated, cleaved | His6, end not stated, cleaved
IC50 ([1]; 25 nM FITC-p27^27−36, CDK2-cyclin A 6.25 μM, HEPES pH 7.5, 30 min, N=4, Figure 3E): not determinable | displacement of FITC-p27^27−36 (in words) ([1]; CDK2-cyclin A 6.25 μM, N=4, Figure 3E): greatly compromised for this function

— PMC8419023 (Structure (London, England : 1993), 2021)
